In publication PMC3798158 (Journal of medicinal chemistry, 2013):
“Also recorded” adds a separate entry of the source. Where a name gives a salt, the structure may show the parent alone. Read-outs that look alike come from different tables or passages of the source.

Key:
GAPDH = GAPDH (Oryctolagus cuniculus, UniProt P46406); assay: High resolution LC-MS of structural modifications of GAPDH tryptic peptides; parameters: species or system rabbit; settings: for Products, GAPDH tryptic peptide V232–R245 (Cys 244) / Products, GAPDH tryptic peptide I143–K159 (Cys 149, Cys 153): LC-MS after trypsin digest, 10 eq. where printed; for Product at Cys 281 of GAPDH (peptide G269–K306): mass spectrometric data extraction from reaction mixture
Summary of the method: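 Rabbit muscle GAPDH was incubated with test compound (10 equiv), then trypsin-digested at 20:1 (w/w, monomer:trypsin), 37 °C, 12−16 h, in 50 mM Tris-HCl, and quenched by freezing at −20 °C. Positive-ion Orbitrap, resolution 60000; Cys-peptide modifications were assigned by m/z.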

AhpC C165S = AhpC C165S (Salmonella typhimurium, UniProt P0A251, C166S); settings: LC-MS after Asp-N digest, 10 eq. where printed
rabbit muscle GAPDH [1] = molecular target: T1, rabbit muscle GAPDH (Oryctolagus cuniculus, UniProt P46406); assay: Reversibility of GAPDH inhibition by DTT; type: biochemical; settings: for GAPDH enzyme activity after treatment / GAPDH enzyme activity restored after DTT incubation: 1 μM compound, 60 min; for GAPDH enzyme activity restored after DTT incubation: then DTT
rabbit muscle GAPDH [2] = molecular target: T1, rabbit muscle GAPDH; assay: In vitro inhibition of GAPDH; type: biochemical; settings: for GAPDH inhibition (in words): incubation of GAPDH
[3] = cited from earlier work; for t1/2 of HNO release: neutral conditions
myofilament = settings: sensitizing myofilament responsiveness to calcium; cited from earlier work
STAT3 = settings: similar to AS; cited from earlier work
[4] = Stopped-flow UV-vis kinetic decomposition; type: physicochemical; settings: compared with AS

Chain of GAPDH (P46406 whole entry): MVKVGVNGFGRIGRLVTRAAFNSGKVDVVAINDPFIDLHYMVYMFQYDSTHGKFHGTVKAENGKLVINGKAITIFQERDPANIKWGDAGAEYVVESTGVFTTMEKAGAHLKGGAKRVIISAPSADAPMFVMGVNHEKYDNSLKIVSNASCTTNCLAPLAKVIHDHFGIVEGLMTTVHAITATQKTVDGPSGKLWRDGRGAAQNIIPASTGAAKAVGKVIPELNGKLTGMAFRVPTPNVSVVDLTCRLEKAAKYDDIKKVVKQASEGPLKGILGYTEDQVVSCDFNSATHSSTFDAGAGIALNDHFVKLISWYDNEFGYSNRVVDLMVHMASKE
T1 sequence (P46406 whole entry): as above

## N[C@@H](CCC(=O)N[C@@H](CSN=O)C(=O)NCC(=O)O)C(=O)O [GSNO, S-nitrosoglutathione]
GAPDH
  Products, GAPDH tryptic peptide V232–R245 (Cys 244): Nitrosylated product
AhpC C165S
  Products, C165S AhpC Asp-N peptide D41–G51 (Cys 46): Nitrosylated Product
Rabbit muscle GAPDH [1]
  DTT reversibility of GAPDH inhibition (in words): completely DTT reversible
Rabbit muscle GAPDH [2]
  GAPDH inhibition (in words): inhibition of enzyme activity

## O=Nc1ccccc1 [Nitrosobenzene, nitrosobenzene]
GAPDH
  Products, GAPDH tryptic peptide V232–R245 (Cys 244): Sulfinic acid
AhpC C165S
  Products, C165S AhpC Asp-N peptide D41–G51 (Cys 46): Sulfinic acid
Rabbit muscle GAPDH [2]
  IC50: 230 nM

## CC(=O)OC1(N=O)CCCCC1 [compound 1, 1-Nitrosocyclohexyl acetate]
GAPDH
  Products, GAPDH tryptic peptide I143–K159 (Cys 149, Cys 153): Internal disulfide; RSSR
  Products, GAPDH tryptic peptide V232–R245 (Cys 244): Sulfinic acid
  Product at Cys 281 of GAPDH (peptide G269–K306): sulfinic acid
[3]
  t1/2 of HNO release: 13.3 h
AhpC C165S
  Products, C165S AhpC Asp-N peptide D41–G51 (Cys 46): Sulfinic acid
Rabbit muscle GAPDH [1]
  GAPDH enzyme activity after treatment: 5 % of control
  GAPDH enzyme activity restored after DTT incubation: 12 % of control
myofilament
  effect on myocardial contractility: enhances myocardial contractility more potently than AS

## CC(C)(C)C(=O)OC1(N=O)CCCCC1 [compound 2, 1-nitrosocyclohexyl pivalate]
GAPDH
  Products, GAPDH tryptic peptide I143–K159 (Cys 149, Cys 153): Internal disulfide; RSSR
  Products, GAPDH tryptic peptide V232–R245 (Cys 244): Sulfinic acid
[3]
  t1/2 of HNO release: 37.8 h
AhpC C165S
  Products, C165S AhpC Asp-N peptide D41–G51 (Cys 46): Sulfinic acid
myofilament
  effect on myocardial contractility: no effect
STAT3
  effect on STAT3 activation: blocks STAT3 activation

## O=NC1(OC(=O)C(F)(F)F)CCCCC1 [compound 3, 1-Nitrosocyclohexyl trifluoroacetate]
GAPDH
  Products, GAPDH tryptic peptide I143–K159 (Cys 149, Cys 153): Internal disulfide; RSSR
  Products, GAPDH tryptic peptide V232–R245 (Cys 244): Sulfinamide,; also recorded: Sulfinic acid
[4]
  HNO release rate relative to AS: over 1000 times faster

## O=S(=O)(NO)c1ccccc1Br [o-Bromo-Piloty’s Acid]
GAPDH
  Products, GAPDH tryptic peptide I143–K159 (Cys 149, Cys 153): Internal disulfide; RSSR
  Products, GAPDH tryptic peptide V232–R245 (Cys 244): Sulfinamide; also recorded: Sulfinic acid
AhpC C165S
  Products, C165S AhpC Asp-N peptide D41–G51 (Cys 46): Sulfinamide; also recorded: Sulfinic acid

## Diethylammonium-1- (N,N-diethylamino) diazen-1-ium- 1,2-diolate [DEANO]
GAPDH
  Products, GAPDH tryptic peptide V232–R245 (Cys 244): Nitrosylated product
Rabbit muscle GAPDH [2]
  GAPDH inhibition (in words): inhibition of enzyme activity

## Sodium trioxidinitrate [AS]
GAPDH
  Products, GAPDH tryptic peptide I143–K159 (Cys 149, Cys 153): Internal disulfide; RSSR
  Product at Cys 281 of GAPDH (peptide G269–K306): sulfinamide
GAPDH; listed as 14N AS
  Products, GAPDH tryptic peptide V232–R245 (Cys 244): Sulfinamide; also recorded: Sulfinic acid
[3]; pH 7, 37 °C
  rate constant of decomposition to HNO and nitrite: 0.005 s⁻¹
AhpC C165S; listed as 14N AS
  Products, C165S AhpC Asp-N peptide D41–G51 (Cys 46): Sulfinamide; also recorded: Sulfinic acid
Rabbit muscle GAPDH [1]
  GAPDH enzyme activity after treatment: 23 % of control
  GAPDH enzyme activity restored after DTT incubation: 51 % of control
